Results on 40 compounds are retold here after ChEMBL document CHEMBL4513216, “Probing the Open Global Health Chemical Diversity Library for Multistage-Active Starting Points for Next-Generation Antimalarials” (ACS Infect Dis, 2020).

This series can be described thus: Toxicity liver stage against HepG2, at 10uM. It is filed as cell-based. On the set-up: test concentration 10 uM, cell line HepG2-A16-CD81EGFP. To be noted: human, HepG2-A16-CD81EGFP cells; read-out: INHIBITION
An outline of the steps:
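Uninfected HepG2-A16-CD81EGFP cells, 3 × 10^3 per well, 1536-well, plated on prespotted compound at 10 μM final, parasite-free screening media added to match infected plates; puromycin 10 μM positive, DMSO 0.5% negative; run in parallel with 48 h PbLuc assay at 37 °C, 5% CO2; viability by CellTiter-Glo luminescence, normalized to controls.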

Regarding `N#Cc1ccc(NCCS(=O)(=O)N2CCc3ccccc32)nc1`, the cytotoxicity at 10 µM was -8.69%.
With `Cc1nc2c(C#N)cnn2c(C)c1CCC(=O)N(C)C1CC1`, the cytotoxicity at 10 µM was -47.2%.
Take `O=C(Nc1ccccc1)N1CCn2c(nnc2C2CCCN2)C1` (stereo not given): the cytotoxicity at 10 µM was 2.91%.
Consider `CC(C)(C)C(=O)N1CCN(C(=O)Nc2cnn(CC(F)F)c2)CC1`, for which the cytotoxicity at 10 µM is 9.62%.
On to `CCN(CC)CCNC(=O)c1cc(C(C)C)nc(N2CCCC2)n1`, for which the cytotoxicity at 10 µM is -2.44%.
Consider `COc1ccc(-c2cc3cccn(CC(=O)N4CCOCC4)c-3n2)cc1`, for which the cytotoxicity at 10 µM is -7.26%.
In the case of `Cc1noc(C)c1-c1cc(CC2CCN(C(=O)c3cc[nH]n3)C2)ncn1` (stereo not given), the cytotoxicity at 10 µM is -13.4%.
Turning to `N#Cc1ncn(CCC(=O)Nc2ccc(Cl)cc2F)n1`, the cytotoxicity at 10 µM is -8.94%.
Then `Cn1cc(C2COC3(CCN(C(=O)Cc4ccccc4)CC3)C2)cn1` (stereo not given), with -108%.
The same measure for `CC(C)Oc1cccc(CC(=O)NC2CCN(CC(N)=O)CC2)c1`: 3.05%.
As to `Cc1cnn(CCNCc2nc(Cc3ccccc3)no2)c1`, the cytotoxicity at 10 µM was -7.7%.
In the case of `CCc1ccc(C(=O)N2CCCC2c2c(C)nn(C)c2OC)o1` (stereo not given), the cytotoxicity at 10 µM stood at 6.16%.
In the case of `COCCN1C(=O)CCC12CCC(NCc1cccc(C)n1)CC2` (stereo not given), the cytotoxicity at 10 µM worked out at 9.4%.
Regarding `CCOC(C)c1nc(CN2CCN(CC(F)F)CC2)cs1` (stereo not given), the cytotoxicity at 10 µM was -8.94%.
As for `CCc1cnccc1C(=O)NC1CCN(Cc2ccccc2F)CC1`, the cytotoxicity at 10 µM is -4.35%.
As for `Cc1cc(C(=O)N2CCCC(c3cc(=O)nc4n3CCC4)C2)on1` (stereo not given), the cytotoxicity at 10 µM was -1.28%.
For the compound `CC(C)c1nc(C(=O)N2CCOCC2CC(=O)c2ccco2)c[nH]1` (stereo not given), the cytotoxicity at 10 µM stood at 0.769%.
Then `COc1ccc(-c2nc(CNC3CCc4nc(C)nn4C3)no2)cc1` (stereo not given), with -3.42%.
For the compound `OCC1(CC2CCCCO2)CCN(c2cnc3ccccc3n2)CC1` (stereo not given), the cytotoxicity at 10 µM was found to be 21.1%.
Then `N#Cc1ccc(S(=O)(=O)N2CSCC2C(=O)NCC(F)(F)F)cc1` (stereo not given), with -7.6%; and `O=C(C1CCCC1)N1CCOc2cccc(F)c21`, with -2.54%; and `O=C(c1cc(-n2cccn2)ccn1)N1CCOc2ccncc21`, with 10.6%.
As to `O=C(Cc1cn2ccccc2n1)N1CCCC(n2ccnc2)C1` (stereo not given), the cytotoxicity at 10 µM was -22.4%.
The same measure for `Cc1nn(-c2ccccc2)c(C)c1CN1CCNCC1`: 6.19%; for `Cc1cn2c(=O)c(-c3ccnc(N[C@@H]4CCOC4)n3)cnc2s1`: -9.19%.
The same measure for `COc1ccc(C(=O)N2CCN(C(=O)c3csc(C(C)C)n3)CC2)cc1`: -10.4%; for `CC(NC(=O)NCCCN(C)S(C)(=O)=O)c1ccc(C#N)cc1` (stereo not given): -5.77%.
Regarding `CCc1cc(N(C)Cc2[nH]nc3c2CCC3)nc(N2CCOCC2)n1`, the cytotoxicity at 10 µM is 5.51%.
For the compound `COC1COC2(CCN(Cc3ccccc3C)CC2)C1` (stereo not given), the cytotoxicity at 10 µM came out at 2.84%.
Regarding `Cc1cc(C)cc(OCC(O)CN2CCN(c3nccs3)CC2)c1` (stereo not given), the cytotoxicity at 10 µM was -7.32%.
Regarding `CCn1ccnc1CN1CCN(CC(=O)NC(C2CC2)C2CC2)CC1`, the cytotoxicity at 10 µM was -19.4%.
The same measure for `CCOc1ccc(CNCCCn2ccnc2)cc1Cl`: -9.51%; for `O=C(CCNCc1cccc(O)c1)N1CCc2sccc2C1`: 16%.
Then `CCc1nc(C2CCCN2CC(=O)Nc2sc(C)c(C)c2C)no1` (stereo not given), with -10.9%; and `COc1c(C)cnc(CN2CCC(N(C)C(=O)C3CC3)CC2)c1C`, with -2.74%; and `COc1cc(OC)cc(-c2cc(N)on2)c1`, with 7.79%.
With `CCOC(=O)N1CCCC2(CCN(Cc3ccccc3C#N)C2)C1` (stereo not given), the cytotoxicity at 10 µM was found to be 3.37%.
Then `N#Cc1ccc(N2CCCC(CO)(CCOc3ccccc3)C2)nc1` (stereo not given), with 17.4%.
As to `C[C@@H]1CN(C(=O)c2ccc(C#N)nc2)CC[C@@]1(O)C1CCOCC1`, the cytotoxicity at 10 µM is -11.5%.
In the case of `O=C(CN1CCc2ccccc2C1)NCc1ccco1`, the cytotoxicity at 10 µM was 6.32%.
